proCasp7 act: procaspase-7 activators, primary screen, counter-screen for procaspase-3 activator project, biochemical, absorbance, HTS, human; AID 463210, 2010; Caspase-7 (Homo sapiens), P55210; 330,000 tested, 0.093% active; activation, % at 8.5 µM; recombinant procaspase-7, Ac-DEVD-pNA absorbance 405 nm; D23A/D198A/D206A triple mutant, cannot self-cleave; scale: DMSO 0, 5 µM enzyme 100;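 active = percent activation above the screen-wide mean plus 3 SD, cut at about 25% in these data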
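buffer or medium = Zinc-free HEPES/NaCl buffer, pH 7.4 | material = Procaspase-7 triple mutant (PC-7 D3A) | input = 2 µM procaspase-7 mutant as dispensed | signal = Epi-absorbance of released pNA at 405 nm, two timepoints | timing = 1 h preincubation, 2 h reaction | replicates = singlicate compound testing | evaluation = % activation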
UBC13 polyUb: UBC13 polyubiquitin chain formation inhibitors, primary screen, biochemical, TR-FRET, uHTS; Ubiquitin-conjugating enzyme E2 N (Homo sapiens), P61088; inhibition, % at 20 µM; 330,000 tested, 0.47% active; AID 485273, 2010; in the data active = inhibition above about 45%, passing the limit was not always enough
Target sequence (P61088 whole entry, looked up): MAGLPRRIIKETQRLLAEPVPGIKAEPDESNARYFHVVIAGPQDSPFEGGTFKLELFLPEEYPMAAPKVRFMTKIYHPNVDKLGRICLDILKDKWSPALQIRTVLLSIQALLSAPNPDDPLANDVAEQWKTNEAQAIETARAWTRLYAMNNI
proCasp3 act: activators of human procaspase-3 D3A mutant, primary screen, biochemical, absorbance, PC-3 D3A mutant, single concentration. Caspase-3 (Homo sapiens), P42574. recombinant procaspase-3 D3A, Ac-DEVD-pNA absorbance 405 nm. activation, % at 8.5 µM. 330,000 tested, 0.11% active. AID 463141, 2010;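 active = activation above the mean of all tested compounds plus 3 SD, cut at about 21% in these data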;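 also: 0% = DMSO alone and 100% = DMSO wells spiked with extra 5 µM PC-3 D3A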
Target sequence (P42574 whole entry D9A/D28A/D175A): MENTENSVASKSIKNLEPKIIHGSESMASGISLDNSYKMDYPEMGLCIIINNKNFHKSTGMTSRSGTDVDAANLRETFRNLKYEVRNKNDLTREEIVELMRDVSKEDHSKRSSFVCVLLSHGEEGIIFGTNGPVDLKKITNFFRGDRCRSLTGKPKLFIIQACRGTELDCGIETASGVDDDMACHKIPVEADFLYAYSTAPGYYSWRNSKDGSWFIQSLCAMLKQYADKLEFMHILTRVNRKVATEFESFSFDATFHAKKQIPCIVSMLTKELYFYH
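Technique: 405 nm absorbance of p-nitroaniline, reads at 0 and 120 min; Test system: Procaspase-3 D3A mutant; Incubation: 1 h enzyme-compound preincubation, then 2 h substrate reaction, 25 °C; Repeats: singlicate, each compound tested once; Benchmarks: low control DMSO wells, high control DMSO plus 5 µM PC-3 D3A.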
PHOSPHO1 block: PubChem AID 1565. inhibition, % at 13.3 µM. 290,000 tested, 1.1% active. recombinant PHOSPHO1, absorbance phosphatase assay. Phosphoethanolamine/phosphocholine phosphatase (Homo sapiens), Q8TCT1; in the data active = inhibition above about 60%
IDE cell activ: human IDE activators in live cells, primary screen, fluorescence polarization, HEK cells, FAbeta-B substrate | FAbeta-B cleavage; 0% vehicle, 100% cell-free pure enzyme wells | activation, % at 5.96 µM | 340,000 tested, 0.073% active;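 active = activation above the mean of all tested compounds plus 3 SD, set per screening campaign, cut at about 17% in these data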
IDE inh: human IDE inhibitors in live cells, primary screen, fluorescence polarization, HEK cells, FAbetaB substrate; Insulin-degrading enzyme (Homo sapiens), P14735; FAbetaB cleavage; inhibition, % at 5.59 µM; 320,000 tested, 0.41% active;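 active = percent inhibition above the average of all tested compounds plus 3 SD, set per screening campaign, cut at about 16% in these data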;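 also: IDE supplied by intact live HEK cells; FP after avidin binding of uncleaved biotin substrate so inhibition keeps polarization high; 0% = DMSO wells and 100% = 60 µM reference IDE inhibitor Ii1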
Casp3 UBC13 ctr: CASP3 inhibitor validation, counterassay for project on UBE2N polyubiquitination blockers, biochemical, one dose; 1,400 tested, 4% active; shares compounds with UBC13 polyUb; inhibition, % at 20 µM; Recombinant caspase-3, Caspase-Glo 3/7 luminescence, 60 min;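 active = mean inhibition across replicates above about 26%, limit read from the data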;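 also: plate controls were DMSO with caspase-3 for no effect and DMSO wells lacking enzyme for full effect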
UBC13 confirm: UBC13 polyubiquitination inhibitors, single-point retest, confirmation, biochemical, TR-FRET, single concentration | 1,400 tested, 68% active | inhibition, % at 10 µM | shares compounds with UBC13 polyUb; in the data active = inhibition above about 45%
Numbers without * were called inactive; . = no result shown. An excerpt weighted towards active compounds, which were near 1.9% of everything screened.

SMILES	proCasp7 act	UBC13 polyUb	proCasp3 act	PHOSPHO1 block	IDE cell activ	IDE inh	Casp3 UBC13 ctr	UBC13 confirm
Cc1cccc(C)c1OCc1nnc(SCC(=O)NCCc2ccccc2)o1	-9	92*	12	-8	2	4	-5	3
Cc1nc(SCc2cccc(F)c2)c2oc3ccccc3c2n1	0	-4	-3	25	-3	3	.	.
CN(C)CCOc1ccc(-c2c(-c3ccsc3)sc3ccccc23)cc1	14	78*	-1	.	-1	1	0	74*
COc1cc(NC(=O)Nn2cnnc2)cc(OC)c1OC	-3	4	1	20	3	2	.	.
CC1(C)Cc2c(c(N3CCOCC3)nc3sc4c(=O)[nH]cnc4c23)CS1	6	50*	-1	108*	-5	10	-2	54*
CCn1c(SCC(=O)Nc2oc(C)c3c(C)n[nH]c(=O)c23)nc2sc(C)c(C)c2c1=O	-9	64*	1	.	0	-1	-2	18
Cc1ccc(NC(=O)CN(C)C(=O)COC(=O)CCS(=O)(=O)c2ccc(C)cc2)cc1	10	1	1	26	5	1	.	.
COCCn1c(SCC(N)=O)nc2c(c1=O)SC(C)C2 (stereo unspecified)	2	49*	4	-17	7	4	-4	-4
CCOc1ccc(C(=O)Nc2sc3c(c2C(=O)OC)CC(C)(C)NC3(C)C)cc1	-3	52*	3	16	5	-2	-1	24
C#CCOCCOCCOCCNc1nc(N2CCN(C(=O)[C@H](CCC(=O)O)n3cc(C(N)Cc4ccc(O)cc4)nn3)CC2)nc(N2CCN(C(=O)[C@H](CCCCN)n3cc(C(N)[C@H](C)CC)nn3)CC2)n1 (stereo partly specified)	.	-7	.	22	.	.	.	.
N=C(N)c1ccc(/C=C/c2ccc(C(=N)N)cc2O)cc1	-5	84*	-8	33	0	6	0	110*
O=C(CCC(=O)c1ccc(Oc2ccccc2)cc1)Nc1ccc(C(=O)O)cc1	2	4	2	39	7	1	.	.
N=c1ccn2c(n1)OC1C(O)C(CO)OC12 (stereo unspecified)	15	-2	10	42	6	0	.	.
Cc1ccccc1-n1nnnc1SCC(=O)NCC1(N2CCOCC2)CCCCC1	-2	2	-4	.	-3	2	.	.
Cc1cccc(NC(=S)N=Nc2c(O)[nH]c3ccccc23)c1	0	60*	14	1	-2	-4	2	76*
O=C(CN1C(=O)NC2(CCCC2)C1=O)NCCC1=CCCCC1	-5	97*	-1	46	3	-4	-1	6
CC(C)(C)NCc1cc(Br)ccc1OCc1cccs1	1	66*	4	-2	2	0	1	18
COc1ccc(C(=O)Nc2ccc3oc(-c4cccc(F)c4)nc3c2)cc1OC	-1	54*	6	5	-1	1	3	35
CCCCC(CC)CN=C(N)NC(N)=NCCCCCCN=C(N)NC(N)=NCC(CC)CCCC (stereo unspecified)	10	113*	-2	.	13	-13	-4	118*
O[C@@H](c1cc(C(F)(F)F)nc2c(C(F)(F)F)cccc12)[C@H]1CCCCN1	-4	64*	0	.	3	0	-2	45
CN(C)CCNC(=O)c1cc2c(s1)-c1ccc(Cl)cc1SC2	.	62*	.	35	-3	.	-2	73*
COc1ccc2cc(S(=O)(=O)NCc3cccnc3)ccc2c1	9	6	1	19	0	3	.	.
COc1ccc(S(=O)(=O)N2CCCC2)c(Cl)c1Cl	6	-1	0	30	-1	-8	.	.
Cc1cc(C(=O)NC(C)C2CCCO2)c(C)o1 (stereo unspecified)	-2	5	7	9	4	0	.	.
O=C(CCCCCN1C(=O)c2ccccc2C1=O)Nc1ccc(S(=O)(=O)N2CCCCC2)cc1	2	100*	-4	12	-3	-1	6	112*
SMILES	proCasp7 act	UBC13 polyUb	proCasp3 act	PHOSPHO1 block	IDE cell activ	IDE inh	Casp3 UBC13 ctr	UBC13 confirm
CCOc1ccccc1NC(=O)C(c1ccccc1)N1CCN(C(=O)c2ccco2)CC1 (stereo unspecified)	9	11	2	.	0	6	.	.
O=C(OCCN1C(=O)c2ccccc2C1=O)c1cc(S(=O)(=O)N2CCOCC2)ccc1Cl	9	1	2	22	2	2	.	.
CNCc1cc(Br)c(OCC(=O)Nc2ccccc2OC)c(OC)c1	3	65*	7	-18	2	2	3	103*
NC1=NC[C@H](Cc2ccc(O)cc2)N1CCc1cc(C(F)(F)F)cc(C(F)(F)F)c1	7	52*	-8	34	4	3	-6	33
COCCSc1ccccc1C(=O)N1CCN(c2ccccc2)CC1	-6	4	-1	47	0	-2	.	.
O=C(O)CC(C(=O)O)N1C(=O)/C(=C/C=C/c2ccco2)SC1=S (stereo unspecified)	-20	74*	-15	17	-5	1	2	48*
O=C(O)c1ccccc1-c1ccccc1C(=O)NCc1ccccc1Cl	7	6	-1	29	4	-3	.	.
NC(=S)N=Nc1c(O)n(Cc2ccc(Br)cc2)c2ccccc12	-15	46*	12	3	0	2	-2	38
CC(C)(C)c1cc(NCc2ccccn2)n2ncc(-c3ccc(Cl)cc3)c2n1	5	0	-5	25	-3	3	.	.
Cc1ccc(-c2nc3ncccc3o2)cc1NC(=O)c1ccc2c(c1)OCO2	.	.	.	.	4	.	.	.
CSc1nc2c(c(=O)[nH]1)C(c1ccccc1)C1=C(CC(C)(C)CC1=O)N2 (stereo unspecified)	8	12	-10	8	.	3	.	.
C(=N\Nc1nc(-c2ccccc2)cs1)/c1ccncc1	-19	10	-4	-19	-7	-7	.	.
